# Data: paper PMC3472128 (Structure (London, England : 1993), 2012)
# B1: S206A: Smad7 mutant S206A, flag epitope-tagged plasmid expressed in HEK293T (protein, UniProt O15105 1-426, looked up, variant S206A)
# chain: MFRTKRSALVRRLWRSRAPGGEDEEEGAGGGGGGGELRGEGATDSRAHGAGGGGPGRAGCCLGKAVRGAKGHHHPHPPAAGAGAAGGAEADLKALTHSVLKKLKERQLELLLQAVESRGGTRTACLLLPGRLDCRLGPGAPAGAQPAQPPSSYSLPLLLCKVFRWPDLRHSSEVKRLCCCESYGKINPELVCCNPHHLSRLCELEAPPPPYSRYPMDFLKPTADCPDAVPSSAETGGTNYLAPGGLSDSQLLLEPGDRSHWCVVAYWEEKTRVGRLYCVQEPSLDIFYDLPQGNGFCLGQLNSDNKSQLVQKVRSKIGCGIQLTREVDGVWVYNRSSYPIFIKSATLDNPDSRTLLVHKVFPGFSIKAFDYEKAYSLQRPNDHEFMQQPWTGFTVQISFVKGWGQCYTRQFISSCPCWLEVIFNSR
# modifications: full-length FLAG tag
# Test system: HA-YAP
# Assay: Immunoprecipitation of Smad7 with HA-YAP in HEK293T cells
# Format: cell-based, human
# Conditions: full-length Smad7 wild type or variants with HA-YAP
# Method in brief: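 HEK293T cells were transfected with epitope-tagged constructs (HA-YAP with full-length Smad7 wild type or variants) and treated where indicated with TGF-β1 at 100 pM. Lysates were immunoprecipitated with anti-Flag antibody, then immunoblotted with antibodies against the tags.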
molecule,measurement,value
B1,binding to HA-YAP in immunoprecipitation,binding is observed
